According to paper PMC4339026 (Biopolymers, 2014):

Biological target: T1, meprin α (Homo sapiens, UniProt Q16819)
T1 sequence (Q16819 66-653 limits assumed): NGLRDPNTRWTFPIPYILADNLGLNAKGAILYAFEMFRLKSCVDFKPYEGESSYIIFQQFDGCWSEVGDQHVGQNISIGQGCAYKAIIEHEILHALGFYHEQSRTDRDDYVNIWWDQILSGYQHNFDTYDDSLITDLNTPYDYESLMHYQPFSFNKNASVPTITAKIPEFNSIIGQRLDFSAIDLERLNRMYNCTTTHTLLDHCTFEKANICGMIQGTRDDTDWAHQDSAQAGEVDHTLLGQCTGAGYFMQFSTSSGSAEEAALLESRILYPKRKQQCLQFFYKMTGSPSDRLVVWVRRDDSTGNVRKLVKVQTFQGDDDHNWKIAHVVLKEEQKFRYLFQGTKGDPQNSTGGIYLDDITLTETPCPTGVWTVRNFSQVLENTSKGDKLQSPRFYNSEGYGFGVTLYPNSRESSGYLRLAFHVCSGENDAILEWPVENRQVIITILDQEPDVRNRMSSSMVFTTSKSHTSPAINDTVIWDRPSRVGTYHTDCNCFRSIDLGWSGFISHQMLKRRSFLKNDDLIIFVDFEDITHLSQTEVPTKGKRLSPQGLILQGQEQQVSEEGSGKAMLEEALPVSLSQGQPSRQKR
Test: Meprin α HTS FRET assay, dose response
Assay type: biochemical
Conditions: read-out: IC50 Meprin α; selectivity testing; n = 3 Mean ± SD
How it was run: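 Recombinant human Strep-tagged meprin α was expressed in baculovirus-infected BTI-TN-5B1-4 cells, trypsin-activated, then freed of trypsin. It was used as a 2x solution at 2.6 nM in 50 mM Hepes, 0.01% Brij-35, pH 7.5. Test compound was pre-incubated 30 min at RT, then 2x (MCA)-YVADAPK-(K-ε-DNP) at 20 μM was added for 1 h at RT. Read at ex 324/em 393 nm. 3-fold dilutions in quadruplicate; 4-parameter fit; 0.1% or 1.0% DMSO.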

O=C(Nc1cc(C(=O)Nc2ccc(S(=O)(=O)O)cc2S(=O)(=O)O)cc(C(=O)Nc2ccc(S(=O)(=O)O)cc2S(=O)(=O)O)c1)Nc1cc(C(=O)Nc2ccc(S(=O)(=O)O)cc2S(=O)(=O)O)cc(C(=O)Nc2ccc(S(=O)(=O)O)cc2S(=O)(=O)O)c1 [NF449, 4,4′,4″,4‴-[Carbonyl-bis[imino-5,1,3-benzenetriylbis-(carbonyl-imino)]]tetrakis(benzene-1,3-disulfonic acid)]
IC50: > 100 µM
